Converted amounts (≈) assume the structure as drawn. The source made the active and inactive calls. No cut-off for these calls is given here.
Legend:
[1] = target: T1, Multidrug efflux pump subunit AcrB (Escherichia coli (strain K12)) (UniProt P31224); experiment: Inhibition of AcrB in multidrug-resistant Escherichia coli BW25113 assessed as potentiation of chloramphenicol-induced antibacterial activity by measuring chloramphenicol MIC at 32 ug/ml by checkerboard titration method (reference value: 8 ug/ml); conditions: dose 32.0 µg/ml
T1 sequence (whole entry): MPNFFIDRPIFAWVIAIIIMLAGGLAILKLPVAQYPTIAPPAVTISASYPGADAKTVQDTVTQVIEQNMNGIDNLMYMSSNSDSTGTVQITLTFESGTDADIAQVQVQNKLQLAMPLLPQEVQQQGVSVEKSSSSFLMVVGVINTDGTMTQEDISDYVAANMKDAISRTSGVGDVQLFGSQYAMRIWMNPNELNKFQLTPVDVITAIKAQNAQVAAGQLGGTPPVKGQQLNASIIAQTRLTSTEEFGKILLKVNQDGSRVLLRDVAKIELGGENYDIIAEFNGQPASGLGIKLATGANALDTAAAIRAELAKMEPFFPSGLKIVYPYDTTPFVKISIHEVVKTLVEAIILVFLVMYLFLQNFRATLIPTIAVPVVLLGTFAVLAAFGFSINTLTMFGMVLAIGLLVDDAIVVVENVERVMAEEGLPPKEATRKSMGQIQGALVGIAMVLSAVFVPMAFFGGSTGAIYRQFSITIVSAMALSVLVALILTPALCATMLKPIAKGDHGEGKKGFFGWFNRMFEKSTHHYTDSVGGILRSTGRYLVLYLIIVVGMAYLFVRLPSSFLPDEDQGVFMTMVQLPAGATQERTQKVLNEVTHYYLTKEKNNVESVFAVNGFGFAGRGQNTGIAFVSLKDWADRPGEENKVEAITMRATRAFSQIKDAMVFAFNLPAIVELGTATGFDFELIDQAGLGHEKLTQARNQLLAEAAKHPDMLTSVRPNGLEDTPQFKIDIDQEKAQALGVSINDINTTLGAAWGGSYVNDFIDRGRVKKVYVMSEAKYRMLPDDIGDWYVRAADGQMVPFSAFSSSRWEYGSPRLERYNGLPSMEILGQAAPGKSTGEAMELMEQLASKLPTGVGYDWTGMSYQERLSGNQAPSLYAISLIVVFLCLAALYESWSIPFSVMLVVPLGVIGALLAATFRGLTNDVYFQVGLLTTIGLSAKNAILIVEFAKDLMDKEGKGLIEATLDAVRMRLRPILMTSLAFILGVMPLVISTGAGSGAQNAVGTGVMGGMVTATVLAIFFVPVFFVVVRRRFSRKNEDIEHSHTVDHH

[2] = target: T1, Multidrug efflux pump subunit AcrB (Escherichia coli (strain K12)); experiment: Inhibition of AcrB in Escherichia coli BW25113 assessed as reduction in glucose-induced nile red efflux at 100 uM preincubated for 15 mins followed by nile red addition and incubated for 3 hrs in shaker in presence of CCCP by fluorimetric analysis; conditions: time 3.25 hrs
How it was run: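 Wild-type and AcrB-deleted cells were preloaded with Nile Red, with or without compound. Fluorescence was recorded, and efflux was triggered at 100 s with 0.2% glucose. Traces were compared with the deletion-strain level. Triplicate experiments used different cell batches.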

[3] = target: T1, Multidrug efflux pump subunit AcrB (Escherichia coli (strain K12)); experiment: Inhibition of AcrB in multidrug-resistant Escherichia coli BW25113 assessed as potentiation of tetraphenylphosphonium-induced antibacterial activity by measuring tetraphenylphosphonium MIC at 128 ug/ml by checkerboard titration method (reference value: 1024 ug/ml); conditions: dose 128.0 µg/ml
[4] = target: T1, Multidrug efflux pump subunit AcrB (Escherichia coli (strain K12)); conditions: Escherichia coli BW25113; dose 8.0 µg/ml
[5] = target: T1, Multidrug efflux pump subunit AcrB (Escherichia coli (strain K12)); experiment: Inhibition of AcrB in multidrug-resistant Escherichia coli BW25113 assessed as potentiation of erythromycin-induced antibacterial activity by measuring erythromycin MIC at 64 ug/ml by checkerboard titration method (reference value: 64 ug/ml); conditions: dose 64.0 µg/ml
[6] = test system: Cell membrane; experiment: Induction of inner membrane permeabilization in wild type Escherichia coli BW25113 assessed as perturbation of proton motive force at 8 ug/ml measured after 10 mins in presence of CCCP and glucose by Di0C2(3) probe based fluorescence assay; conditions: escherichia coli bw25113, 10 min, dose 8 µg/ml
How it was run: (§1)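 Cell suspensions were left untreated or exposed to 8-128 µg/mL compound for 10 min. DiOC₂(3) was then added and fluorescence followed to a plateau. Cells were re-energized with 0.5% glucose, and the rise in fluorescence was read as membrane-potential build-up. CCCP was added last to dissipate the potential.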

[7] = target: T1, Multidrug efflux pump subunit AcrB (Escherichia coli (strain K12)); experiment: Inhibition of AcrB in multidrug-resistant Escherichia coli BW25113 assessed as potentiation of tetraphenylphosphonium-induced antibacterial activity by measuring tetraphenylphosphonium MIC at 64 ug/ml by checkerboard titration method (reference value: 1024 ug/ml); conditions: dose 64.0 µg/ml
[8] = target: T1, Multidrug efflux pump subunit AcrB (Escherichia coli (strain K12)); experiment: Inhibition of AcrB in multidrug-resistant Escherichia coli BW25113 assessed as potentiation of erythromycin-induced antibacterial activity by measuring erythromycin MIC at 16 ug/ml by checkerboard titration method (reference value: 64 ug/ml); conditions: dose 16.0 µg/ml
[9] = target: T1, Multidrug efflux pump subunit AcrB (Escherichia coli (strain K12)); experiment: Inhibition of AcrB in multidrug-resistant Escherichia coli BW25113 assessed as potentiation of levofloxacin-induced antibacterial activity by measuring levofloxacin MIC at 16 ug/ml by checkerboard titration method (reference value: 0.06 ug/ml); conditions: dose 16.0 µg/ml
[10] = target: T1, Multidrug efflux pump subunit AcrB (Escherichia coli (strain K12)); experiment: Inhibition of AcrB in multidrug-resistant Escherichia coli BW25113 assessed as potentiation of erythromycin-induced antibacterial activity by measuring erythromycin MIC at 128 ug/ml by checkerboard titration method (reference value: 64 ug/ml); conditions: dose 128.0 µg/ml
[11] = target: T1, Multidrug efflux pump subunit AcrB (Escherichia coli (strain K12)); experiment: Inhibition of AcrB in multidrug-resistant Escherichia coli BW25113 assessed as potentiation of levofloxacin-induced antibacterial activity by measuring levofloxacin MIC at 64 ug/ml by checkerboard titration method (reference value: 0.06 ug/ml); conditions: dose 64.0 µg/ml
[12] = test system: Cell membrane; experiment: Induction of outer membrane permeabilization in wild type Escherichia coli BW25113 assessed as increase in nitrocefin hydrolysis at 128 ug/ml in presence of CCCP by spectroscopic analysis; conditions: dose 128 µg/ml
How it was run: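 Intact E. coli were treated with 10 μM CCCP to block nitrocefin efflux, then given compound, nothing, or polymyxin B as permeabilizer control. Nitrocefin was added, and hydrolysis by periplasmic β-lactamase was followed as the rise in absorbance at 490 nm. Duplicate experiments were run on different days.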

[13] = target: T1, Multidrug efflux pump subunit AcrB (Escherichia coli (strain K12)); experiment: Inhibition of AcrB in multidrug-resistant Escherichia coli BW25113 assessed as potentiation of levofloxacin-induced antibacterial activity by measuring levofloxacin MIC at 128 ug/ml by checkerboard titration method (reference value: 0.06 ug/ml); conditions: dose 128.0 µg/ml
[14] = test system: Cell membrane; experiment: Induction of inner membrane permeabilization in wild type Escherichia coli BW25113 assessed as perturbation of proton motive force at 32 ug/ml measured after 10 mins in presence of CCCP and glucose by Di0C2(3) probe based fluorescence assay; conditions: escherichia coli bw25113, 10 min, dose 32 µg/ml; how it was run: as §1

## CC(C)NCCOc1ccc2c(c1)OC(C)(C)CC2=O
[1]
  MIC: 8 µg/mL
[2]
  inhibition: Active
[3]
  MIC: 1020 µg/mL
[4]
  MIC: 16 µg/mL (≈ 57.7 µM)
[5]
  MIC: 64 µg/mL
[6]
  Activity: Not Active
[7]
  MIC: 1020 µg/mL
[8]
  MIC: 64 µg/mL
[9]
  MIC: 0.03 µg/mL
[10]
  MIC: 64 µg/mL
[11]
  MIC: 0.03 µg/mL
[12]
  Activity: Not Active
[13]
  MIC: 0.03 µg/mL

## C=CC(=O)Nc1ccc(COc2cccc3c4c(c(C(=O)N5CCOCC5)cc23)CCC(C)(C)O4)cc1
[1]
  MIC: 4 µg/mL
[2]
  inhibition: Active
[3]
  MIC: 64 µg/mL
[4]
  MIC: 16 µg/mL (≈ 32 µM)
[5]
  MIC: 16 µg/mL
[6]
  Activity: Not Active
[7]
  MIC: 128 µg/mL
[8]
  MIC: 16 µg/mL
[9]
  MIC: 0.06 µg/mL
[10]
  MIC: 8 µg/mL
[11]
  MIC: 0.06 µg/mL
[12]
  Activity: Not Active
[13]
  MIC: 0.01 µg/mL

## CC1(C)CCc2c(C(=O)N3CCOCC3)cc3c(OCc4ccc(C(F)(F)F)cc4)cccc3c2O1
[1]
  MIC: 8 µg/mL
[3]
  MIC: 256 µg/mL
[4]
  MIC: 16 µg/mL (≈ 32 µM)
[5]
  MIC: 16 µg/mL
[6]
  Activity: Not Active
[7]
  MIC: 512 µg/mL
[8]
  MIC: 64 µg/mL
[9]
  MIC: 0.06 µg/mL
[10]
  MIC: 16 µg/mL
[11]
  MIC: 0.06 µg/mL
[12]
  Activity: Not Active
[13]
  MIC: 0.06 µg/mL

## CC1(C)CCc2c(C(=O)N3CCOCC3)cc3c(OCc4ccccc4)cccc3c2O1
[1]
  MIC: 4 µg/mL
[2]
  inhibition: Active
[3]
  MIC: 64 µg/mL
[4]
  MIC: 16 µg/mL (≈ 37.1 µM)
[5]
  MIC: 16 µg/mL
[6]
  Activity: Not Active
[7]
  MIC: 512 µg/mL
[8]
  MIC: 64 µg/mL
[9]
  MIC: 0.03 µg/mL
[10]
  MIC: 8 µg/mL
[11]
  MIC: 0.03 µg/mL
[12]
  Activity: Not Active
[13]
  MIC: 0.03 µg/mL

## CC1CN(C(=O)c2cc3c(OCc4c(Cl)cccc4Cl)cccc3c3c2CCC(C)(C)O3)CC(C)O1 (stereo unspecified)
[1]
  MIC: 8 µg/mL
[2]
  inhibition: Active
[3]
  MIC: 1020 µg/mL
[4]
  MIC: 16 µg/mL (≈ 30.3 µM)
[5]
  MIC: 64 µg/mL
[6]
  Activity: Not Active
[7]
  MIC: 1020 µg/mL
[8]
  MIC: 64 µg/mL
[9]
  MIC: 0.03 µg/mL
[10]
  MIC: 64 µg/mL
[11]
  MIC: 0.03 µg/mL
[13]
  MIC: 0.03 µg/mL

## Cc1ccc(COc2cccc3c4c(c(-c5nnco5)cc23)CCC(C)(C)O4)cc1
[1]
  MIC: 8 µg/mL
[2]
  inhibition: Active
[3]
  MIC: 64 µg/mL
[4]
  MIC: 16 µg/mL (≈ 40 µM)
[5]
  MIC: 16 µg/mL
[7]
  MIC: 512 µg/mL
[8]
  MIC: 32 µg/mL
[9]
  MIC: 0.03 µg/mL
[10]
  MIC: 8 µg/mL
[11]
  MIC: 0.03 µg/mL
[14]
  Activity: Not Active
[12]
  Activity: Not Active
[13]
  MIC: 0.01 µg/mL

— ChEMBL document CHEMBL4732114, “Design and structural optimization of novel 2H-benzo[h]chromene derivatives that target AcrB and reverse bacterial multidrug resistance” (Eur J Med Chem, 2021)
